PubChem BioAssay
Active and inactive are the calls of the source.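 The calls were made as follows, unless noted: active = NADPH fluorescence slope more negative than the mean of all samples by about 3 SD, 99.7% confidence; inactive = the rest.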

What was measured:
[1] = inhibitors of TNFa-induced NFkB p65 translocation, primary screen, imaging, HUVEC, MLSMR starter and 10KST1 sets (AID 438;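 active = inhibition above 20% together with a positive visual image hit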;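 also: compound added about 3h40 before a 20 min TNFalpha stimulation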;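 as to inhibition: signal is the nuclear over cytoplasmic p65 intensity ratio per well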); conditions: HUVEC TNFa-induced p65 nuclear translocation; cell count: measured here: nuclei count (cytotoxicity indicator), at 2.08 µM; inhibition: at 2 µM, stronger effect = higher value, 0% TNFa-plus-vehicle, 100% no-TNFa wells
[2] = inhibitors of mutant huntingtin aggregation, primary screen, imaging, exon1htt(103Q)mCFP cells, high-content imaging (AID 483;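 active = visual image review flags a hit and inhibition of aggregation exceeds 20%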;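 also: compound exposure lasted 3 days before fixation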;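 as to nuclei count: percent of the per-plate median nuclei count of sample wells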); conditions: exon1htt(103Q)mCFP cell line, aggregate imaging, at 2 µM; inhibition of aggregation: stronger effect = higher value; nuclei count: measured here: cell count, toxicity
[3] = inhibitors of E-selectin induction by TNFa, primary screen, imaging, HUVEC, immunofluorescence, MLSMR starter and 10KST1 sets (AID 487;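 active = visually confirmed hit in the image check and inhibition above 20%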;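 as to inhibition: signal is fraction of cell area covered by stained E-selectin grains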;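 as to nuclei count: 100% = median nuclei count of all wells on the same plate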); conditions: HUVEC TNFalpha-induced E-selectin immunofluorescence imaging, at 2 µM; inhibition: stronger effect = higher value; nuclei count: measured here: cell number, toxicity
[4] = target: Voltage-gated potassium channel subunit beta-2 (Rattus norvegicus) (UniProt P62483); assay: KvBeta enzyme negative modulators, primary screen, biochemical, NADPH fluorescence (AID 622;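 active = fluorescence slope higher than the sample average by over 3 SD, cut at about -0.22 in these data, passing the limit was not always enough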;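 also: slope of raw intensity against log time taken from 70 to 1610 s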); conditions: recombinant KvBeta, 4-cyanobenzaldehyde reduction, at 10 µM, stronger effect = higher value
[5] = target: Voltage-gated potassium channel subunit beta-2 (Rattus norvegicus) (UniProt P62483); assay: KvBeta positive modulators, primary screen, biochemical, NADPH fluorescence (AID 623); conditions: Recombinant KvBeta, NADPH fluorescence decrease slope, 10 min; at 10 µM; stronger effect = lower value;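 also: fluorescence intensity change per second fitted from 20 to 320 s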
[6] = target: Muscarinic acetylcholine receptor M4 (Homo sapiens) (UniProt P08173); assay: compounds altering M4/GIRK thallium flux, either direction, primary screen, M4 allosteric agonist project, cell-based, HEK293 M4/GIRK, BTC-AM (AID 625;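 active = fluorescence slope after compound addition differing from the mean of all tested samples at 99.7% confidence, mostly higher but some lower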;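 also: thallium influx through GIRK channels coupled to M4 in HEK293 cells with BTC-AM dye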); conditions: at 10 µM, actives lie on both sides
Procedure, shortened: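 Material: HEK293 cells with M4 receptor and GIRK channels; Times: cells overnight at 37 °C, BTC-AM loading 1 h, reads 2 min total; Technique: kinetic BTC-AM fluorescence sampled at 1 Hz, 10 s pre-addition baseline; Read-out basis: slope over 15–24 s of trace normalized to starting intensity; Controls: carbachol positive, DMSO negative.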

[7] = inhibitors of Sendai virus-induced IRF3 signaling, primary screen, TLR/RLR signaling modifier project, cell-based, Sendai virus stimulus, luciferase, 10K MLSCN set (AID 602276;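 active = inhibition at or above 50% at 10 µM; inactive = inhibition below 50%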;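 also: firefly luciferase from ISG56 promoter only with Renilla not read in this screen; 0% = Sendai virus plus DMSO and 100% = medium plus DMSO without virus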); conditions: HEK293 RL24 IRF3 luciferase reporter, at 10 µM, stronger effect = higher value
[8] = inhibitors of poly I:C-induced TLR3 signaling, primary screen, cell-based, poly I:C stimulus, luciferase, 10K MLSCN set (AID 602277;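 active = inhibition of the reporter signal at or above 50%; inactive = inhibition below 50%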); conditions: HEK293-TLR3 RL24 IRF3 luciferase reporter, at 10 µM, stronger effect = higher value

Chain of Muscarinic acetylcholine receptor M4 (Homo sapiens) (P08173 whole entry, looked up): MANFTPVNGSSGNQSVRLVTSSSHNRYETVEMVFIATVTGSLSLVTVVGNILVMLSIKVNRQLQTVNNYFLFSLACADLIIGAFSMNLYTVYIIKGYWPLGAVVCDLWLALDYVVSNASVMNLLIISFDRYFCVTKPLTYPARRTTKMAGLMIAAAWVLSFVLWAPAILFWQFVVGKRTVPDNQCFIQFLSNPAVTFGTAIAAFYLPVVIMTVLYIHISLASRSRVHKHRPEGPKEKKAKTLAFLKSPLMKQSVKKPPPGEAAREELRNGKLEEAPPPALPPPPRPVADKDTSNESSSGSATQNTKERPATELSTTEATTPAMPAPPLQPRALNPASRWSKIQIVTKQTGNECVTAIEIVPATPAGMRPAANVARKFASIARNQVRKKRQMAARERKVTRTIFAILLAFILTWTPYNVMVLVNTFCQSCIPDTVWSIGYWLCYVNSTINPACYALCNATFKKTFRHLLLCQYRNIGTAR
Chain of Voltage-gated potassium channel subunit beta-2 (Rattus norvegicus) (P62483 whole entry, looked up): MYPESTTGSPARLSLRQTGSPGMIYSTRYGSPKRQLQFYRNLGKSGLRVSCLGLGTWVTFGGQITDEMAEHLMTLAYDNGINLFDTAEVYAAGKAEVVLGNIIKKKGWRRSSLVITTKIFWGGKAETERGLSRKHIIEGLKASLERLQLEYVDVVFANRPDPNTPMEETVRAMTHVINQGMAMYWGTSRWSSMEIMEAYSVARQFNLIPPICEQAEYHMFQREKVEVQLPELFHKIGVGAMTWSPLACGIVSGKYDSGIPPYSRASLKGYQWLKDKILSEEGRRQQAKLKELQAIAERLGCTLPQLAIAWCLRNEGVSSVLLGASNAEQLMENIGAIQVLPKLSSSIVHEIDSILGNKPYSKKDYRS

SMILES	cell count [1]	inhibition [1]	inhibition of aggregation [2]	nuclei count [2]	inhibition [3]	nuclei count [3]	fluorescence slope [4]	NADPH fluorescence slope [5]	fluorescence slope [6]	inhibition [7]	inhibition [8]
CCOC(=O)C1CCN(Cc2ccc(C(=O)OC)cc2)CC1	462	-4.3% (inactive)	-0.6% (inactive)	97%	4.3% (inactive)	85.6%	-0.595 (inactive)	-4.2e-05 (inactive)	0.0043 (inactive)	0.779% (inactive)	12.5% (inactive)
Cc1ccc(CNC(=O)CSc2n[nH]c(N)n2)cc1	498	-7.2% (inactive)	20% (inactive)	44.8%	-21.8% (inactive)	136%	-0.579 (inactive)	-6.4e-05 (inactive)	0.00347 (inactive)	15.9% (inactive)	20.6% (inactive)
CCc1ccc2oc(-c3cc(N)ccc3Cl)nc2c1	563	-33.7% (inactive)	3% (inactive)	98.1%	-53.6% (inactive)	110%	-0.298 (inactive)	8.8e-06 (inactive)	0.006 (inactive)	-31.8% (inactive)	-60.1% (inactive)
CC(C)=CC(=O)Nc1ccc(Br)cc1	670	-11.9% (inactive)	-6.6% (inactive)	73.9%	5.2% (inactive)	91.1%	-0.582 (inactive)	-1.3e-05 (inactive)	0.00668 (inactive)	-88% (inactive)	-158% (inactive)
CCCn1cc(SCC(=O)NCc2ccco2)c2ccccc21	679	-25.2% (inactive)	-35.4% (inactive)	124%	20% (inactive)	100%	-0.521 (inactive)	9.7e-06 (inactive)	0.00408 (inactive)	13% (inactive)	5.85% (inactive)
Nc1ncnc2nc(SCCN3CCCCC3)[nH]c12	189	-0.7% (inactive)	5% (inactive)	90.8%	-0.1% (inactive)	92.4%	-0.545 (inactive)	-3.4e-05 (inactive)	0.00574 (inactive)	17.8% (inactive)	10.9% (inactive)
CCCCn1cnc2c(cnn2-c2ccc(Cl)cc2)c1=O	342	-16.3% (inactive)	-4.9% (inactive)	102%	-72% (inactive)	103%	-0.531 (inactive)	-2.1e-05 (inactive)	0.00515 (inactive)	-48.5% (inactive)	-141% (inactive)
N#CC1=C(N)n2c(s/c(=C\c3ccco3)c2=O)=C(C#N)C1c1ccco1 (stereo not drawn)	422	-2.2% (inactive)	8.3% (inactive)	106%	-34.4% (inactive)	116%	-0.565 (inactive)	-3.6e-05 (inactive)	0.00353 (inactive)	19.5% (inactive)	38% (inactive)
CCc1ccc2nc(NC(=O)CSCc3c(C)noc3C)sc2c1	416	-2% (inactive)	-12.1% (inactive)	105%	-87.1% (inactive)	112%	-0.463 (inactive)	1.1e-05 (inactive)	0.00795 (inactive)	-52.6% (inactive)	-109% (inactive)
CCOc1ccc(N(C)S(=O)(=O)c2ccc3[nH]cc(C(=O)NCC4CCCO4)c(=O)c3c2)cc1 (stereo not drawn)	313	3.3% (inactive)	-9.8% (inactive)	67.5%	4% (inactive)	96.5%	-0.567 (inactive)	-4.5e-05 (inactive)	0.00944 (inactive)	1.36% (inactive)	23% (inactive)
O=C(NCc1ccc2c(c1)OCO2)c1cc2n(n1)C(C(F)(F)F)CC(c1ccc3c(c1)OCO3)N2 (stereo not drawn)	407	-1.6% (inactive)	26.5% (inactive)	89.1%	-32% (inactive)	106%	-0.558 (inactive)	-4.2e-05 (inactive)	0.0053 (inactive)	18.5% (inactive)	24.4% (inactive)
CC(C)c1ccc(NC(=O)C2CC(=O)N(C(C)C)C2)cc1 (stereo not drawn)	232	-2.3% (inactive)	21% (inactive)	81.7%	-44.3% (inactive)	108%	-0.558 (inactive)	-6.2e-05 (inactive)	0.0102 (inactive)	12.8% (inactive)	-37.1% (inactive)
CCOC(=O)C(NC(=O)C1CCCN1C(=O)OCc1ccccc1)C(=O)OCC (stereo not drawn)	586	7.2% (inactive)	-1.6% (inactive)	105%	-11% (inactive)	97.9%	-0.567 (inactive)	-1.7e-05 (inactive)	0.00516 (inactive)	20.4% (inactive)	32% (inactive)
CN(C(=O)CSc1nc2c(c(=O)[nH]1)CCCC2)C1CCCCC1	820	-0.9% (inactive)	-33.2% (inactive)	117%	-253% (inactive)	120%	-0.504 (inactive)	4e-05 (inactive)	0.00553 (inactive)	4.83% (inactive)	18.3% (inactive)
O=C(NCCN1CCN(c2ccccc2)CC1)c1ccc(NC(=O)C2CCCO2)cc1 (stereo not drawn)	562	-21.6% (inactive)	-9% (inactive)	99.2%	-135% (inactive)	114%	-0.468 (inactive)	5.8e-06 (inactive)	0.00539 (inactive)	3.22% (inactive)	6.35% (inactive)
Cc1noc(C)c1S(=O)(=O)Nc1c(C)n(C)n(-c2ccccc2)c1=O	410	2.5% (inactive)	33.5% (inactive)	84.8%	-5.4% (inactive)	96%	-0.472 (inactive)	1.2e-05 (inactive)	0.00591 (inactive)	13.8% (inactive)	22.3% (inactive)
COC(=O)c1cccc(S(=O)(=O)N2CCN(c3nc4ccccc4s3)CC2)c1	299	-5% (inactive)	6.2% (inactive)	96.3%	-24.1% (inactive)	80.7%	-0.539 (inactive)	1.2e-05 (inactive)	0.00622 (inactive)	1.3% (inactive)	8.61% (inactive)
O=C(Cn1cnc2c(oc3ccccc32)c1=O)N1CCN(c2ccccc2)CC1	648	10.8% (inactive)	34.2% (inactive)	95%	-78% (inactive)	84.4%	-0.493 (inactive)	1.3e-05 (inactive)	0.00654 (inactive)	10.1% (inactive)	17.4% (inactive)
Cc1cc(NC(=O)CSc2nc3ccsc3c(=O)n2NC(=O)c2ccccc2)no1	317	-1.2% (inactive)	-4.7% (inactive)	102%	-234% (inactive)	117%	-0.449 (inactive)	9e-05 (inactive)	0.00651 (inactive)	-39.7% (inactive)	-61.1% (inactive)
CCOC(=O)N1CCC(NC(=O)C2CCCN2C(=O)OCc2ccccc2)CC1 (stereo not drawn)	861	-0.5% (inactive)	-11.6% (inactive)	120%	-19.6% (inactive)	110%	-0.561 (inactive)	-1.3e-05 (inactive)	0.00566 (inactive)	-11.6% (inactive)	-1.88% (inactive)
CCOc1ccc(N2CC(C(=O)Nc3ccc(F)cc3F)CC2=O)cc1 (stereo not drawn)	847	10.1% (inactive)	7.4% (inactive)	92.8%	-3.5% (inactive)	99.9%	-0.587 (inactive)	2.2e-05 (inactive)	0.00677 (inactive)	6.56% (inactive)	26.2% (inactive)
CC(=O)Oc1cccc(/C=c2\sc3nc(-c4ccco4)nn3c2=O)c1	324	-0.6% (inactive)	-30% (inactive)	103%	-69.5% (inactive)	80.7%	-0.549 (inactive)	-3e-05 (inactive)	0.00624 (inactive)	21.5% (inactive)	16.1% (inactive)
CSC1CCCCC1(O)CSc1nc2c(cc1C#N)CCCC2 (stereo not drawn)	306	-7.4% (inactive)	9% (inactive)	87%	-111% (inactive)	78.9%	-0.411 (inactive)	1e-05 (inactive)	0.00633 (inactive)	21.3% (inactive)	13.8% (inactive)
Cc1cc(C(=O)Nc2cc(C)n(Cc3ccc(Cl)cc3)n2)no1	240	9.5% (inactive)	-10.6% (inactive)	98.8%	-39.5% (inactive)	88.4%	-0.483 (inactive)	-1.4e-05 (inactive)	0.0053 (inactive)	-11.3% (inactive)	-27.1% (inactive)
Cc1ccc(-c2nc(-c3cccnc3)no2)c(C)c1	357	4.2% (inactive)	-8% (inactive)	107%	-54.5% (inactive)	105%	-0.571 (inactive)	-3.5e-05 (inactive)	0.00802 (inactive)	-33.6% (inactive)	-111% (inactive)
CC(C)(C)N=C1NC(=NC(C)(C)C)c2ccccc21	716	2.3% (inactive)	-5.7% (inactive)	106%	-18.9% (inactive)	107%	-0.525 (inactive)	-7.9e-06 (inactive)	0.00395 (inactive)	5.9% (inactive)	5.38% (inactive)
CCCCOC(=O)Cn1c(=N)n(CCN2CCOCC2)c2ccccc21	488	4% (inactive)	7.9% (inactive)	91.9%	-46.3% (inactive)	84.8%	-0.354 (inactive)	-6.5e-05 (inactive)	0.00576 (inactive)	8.18% (inactive)	17.7% (inactive)
COc1ccc(Cn2nnnc2C(c2ccncc2)N2CCOCC2)cc1 (stereo not drawn)	543	0.5% (inactive)	-5.2% (inactive)	90.8%	-90.6% (inactive)	119%	-0.608 (inactive)	-1.7e-05 (inactive)	0.00759 (inactive)	7.51% (inactive)	9.52% (inactive)
